Active and inactive are the calls of the source. The rule behind the calls is not given here.

This is an account of results in ChEMBL document CHEMBL1955723, “Discovery and synthesis of namalide reveals a new anabaenopeptin scaffold and peptidase inhibitor” (J Med Chem, 2012).

Data set [1] has as its target T1, Carboxypeptidase A1 (Bos taurus) (UniProt P00730).
T1 sequence (whole entry): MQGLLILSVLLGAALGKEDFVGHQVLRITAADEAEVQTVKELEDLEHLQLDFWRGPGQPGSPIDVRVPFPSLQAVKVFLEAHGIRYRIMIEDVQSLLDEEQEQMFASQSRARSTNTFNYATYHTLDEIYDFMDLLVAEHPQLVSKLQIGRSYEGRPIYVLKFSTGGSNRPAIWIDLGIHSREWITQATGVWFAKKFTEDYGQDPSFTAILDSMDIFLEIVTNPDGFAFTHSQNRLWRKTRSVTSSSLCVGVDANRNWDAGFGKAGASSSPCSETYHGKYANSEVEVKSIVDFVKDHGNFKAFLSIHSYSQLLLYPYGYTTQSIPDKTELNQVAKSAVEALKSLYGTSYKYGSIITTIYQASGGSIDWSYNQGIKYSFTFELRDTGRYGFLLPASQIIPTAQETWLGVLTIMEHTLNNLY
Put plainly: Inhibition of bovine pancreas carboxypeptidase A using N-(4-methoxyphenylazoformyl)-phenylalanine as substrate at 30 uM after 5 mins by colorimetry.

Data set [2] is described as follows: Inhibition of alpha chymotrypsin using N-benzoyl-L-tyrosine ethyl ester as substrate at 60 ug/mL after 5 mins by colorimetry. The method in brief: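 α-Chymotrypsin, 1 U, 25 °C, in a 10 mm quartz cuvette, 200 μL final; inhibitor from DMSO (typically 1 mM stock, 10 μL) or DMSO alone. Absorbance read at 256 nm after 5 min incubation; tested up to 60 μg/mL.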

Data set [3] addresses T2, Carboxypeptidase B2 (Homo sapiens) (UniProt Q96IY4).
T2 sequence (whole entry): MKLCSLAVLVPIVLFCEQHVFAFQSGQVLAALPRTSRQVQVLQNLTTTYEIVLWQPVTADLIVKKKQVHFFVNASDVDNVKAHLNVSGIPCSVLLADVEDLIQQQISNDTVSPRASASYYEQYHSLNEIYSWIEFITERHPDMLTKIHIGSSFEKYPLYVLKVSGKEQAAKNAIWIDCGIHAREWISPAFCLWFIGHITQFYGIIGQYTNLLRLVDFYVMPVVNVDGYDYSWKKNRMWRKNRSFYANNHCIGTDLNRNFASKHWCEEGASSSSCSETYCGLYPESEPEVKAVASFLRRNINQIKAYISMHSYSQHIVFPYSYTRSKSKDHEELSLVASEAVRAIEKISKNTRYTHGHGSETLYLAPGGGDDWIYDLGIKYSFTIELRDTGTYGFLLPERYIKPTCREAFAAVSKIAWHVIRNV
The experiment in a line: Inhibition of carboxypeptidase U at 60 ug/mL. In short, it runs like this:
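CPU (activated TAFI) assayed with a commercial TAFIa kit per manufacturer's instructions, run like the CPA/chymotrypsin assays; compounds tested up to 60 μg/mL.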

The target of another data set is T3, Carboxypeptidase A1 (Bos taurus, UniProt P00730).
T3 sequence (P00730 whole entry): T1 sequence (whole entry)
The experiment in a line: Inhibition of bovine pancreas carboxypeptidase A using N-(4-methoxyphenylazoformyl)-phenylalanine as substrate after 5 mins by colorimetry. In short, it runs like this:
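Bovine pancreas CPA, 1 U, 25 °C, 200 μL final; inhibitor added from DMSO (typically 1 mM stock, 10 μL) or DMSO alone. Absorbance at 350 nm after 5 min. Curves fitted to %inhibition=[…].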

The nature of data set [4]: Solubility of the compound. Type of data set: physicochemical.

Turning to `CC[C@H](C)[C@@H]1NC(=O)[C@H](N)CCCCNC(=O)[C@H](Cc2ccccc2)NC1=O`, the inhibition entry in data set [1], in data set [2] and in data set [3] was “inactive” throughout.

As to `CC[C@H](C)[C@@H]1NC(=O)[C@@H](NC(=O)N[C@@H](Cc2ccccc2)C(=O)O)CCCCNC(=O)[C@H](Cc2ccccc2)NC1=O`, the inhibition result in data set [1], in data set [2] and in data set [3] was “inactive” throughout.

Take `CC[C@H](C)[C@@H]1NC(=O)[C@H](NC(=O)N[C@@H](Cc2ccccc2)C(=O)O)CCCCNC(=O)[C@H](Cc2ccccc2)NC(=O)[C@H]([C@@H](C)CC)NC(=O)[C@H](NC(=O)N[C@@H](Cc2ccccc2)C(=O)O)CCCCNC(=O)[C@H](Cc2ccccc2)NC1=O`: in data set [1], the inhibition entry was “inactive”.

As usually defined, the IC50 is the concentration needed to halve the response being measured. On Carboxypeptidase A1, `CC[C@H](C)[C@H](NC(=O)[C@@H](CCCCN)NC(=O)N[C@@H](Cc1ccccc1)C(=O)O)C(=O)N[C@@H](Cc1ccccc1)C(N)=O` came in with an IC50 of 4500 nM. Also, the inhibition entry in data set [2] and in data set [3] was “inactive” in each case.

For `CC[C@@H](C)[C@@H]1NC(=O)[C@H](NC(=O)N[C@@H](Cc2ccccc2)C(=O)O)CCCCNC(=O)[C@H](Cc2ccccc2)NC1=O`, in data set [4], the solubility result is recorded as “Insoluble”. For the same compound, the inhibition entry in data set [1] is “inactive”.

Take `CC[C@H](C)[C@@H]1NC(=O)[C@H](NC(=O)N[C@@H](Cc2ccccc2)C(=O)O)CCCCNC(=O)[C@H](Cc2ccccc2)NC1=O` [NAMALIDE]: on Carboxypeptidase A1, the IC50 is 250 nM. Further, the inhibition result in data set [2] and in data set [3] was “inactive” each time.
